Laboratory results reported in ChEMBL document CHEMBL5724801, “EUbOPEN Chemogenomics Library - Multiplex” (2024).
“And” between values parts separate entries of the source, which are not always exact repeats. Equal entries are not always repeated.

Experiments:
Assay type in all cases: toxicity, cell-based
HEK-293T = experiment: Multiplex assay against HEK293T; conditions: human
Method in brief: (§1)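 With compound added, live cells were imaged on a CQ1 microscope at 37°C and 5% CO2; staining with Hoechst33342, BioTracker Green Microtubule Cytoskeleton Dye, MitoTracker Red and Annexin V Alexa Fluor 680 had been done at seeding. The CellPathfinder machine-learning gating scheme split cells into Hoechst high-intensity objects or normal cells, normal cells into healthy, pyknosed or fragmented nuclei, and pyknosed cells into mitotic or apoptotic. The tubulin, mitochondrial-mass and membrane-permeability phenotypes are per cents of healthy-nucleus cells.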

Fibroblast = experiment: Multiplex assay against human fibroblast; method in brief: as §1
U2OS = experiment: Multiplex assay against U2OS; conditions: human; method in brief: as §1
[1] = 12 h, 1 µM, compound concentration 1 uM
[2] = 12 h, 10 µM, compound concentration 10 uM
[3] = 24 h, 1 µM, compound concentration 1 uM
[4] = 24 h, 10 µM, compound concentration 10 uM
[5] = 48 h, 1 µM, compound concentration 1 uM
[6] = 48 h, 10 µM, compound concentration 10 uM

## Cn1cc(C(=O)OCC2CCN(CCNS(C)(=O)=O)CC2)c2ccccc21
HEK-293T; [1]
  Population Apoptotic (%): 39% and 56%
  Population Fragmented Nuclei (%): 5% and 9%
  Population Healthy Nuclei (%): 83% and 76%
  Population Hoechst High Intensity Objects (%): 7% and 8%
  Population Membrane Permeable-Phenotype (%): 0%
  Population Mitochondria Different-Phenotype (%): 35% and 62%
  Population Mitotic Cells (%): 60% and 43%
  Population Normal (%): 92% and 91%
  Population Pyknosed Nuclei (%): 10% and 14%
  Population Tubulin-Different-Phenotype (%): 22% and 28%
  Total Cell Count: 466 and 248
HEK-293T; [2]
  Population Apoptotic (%): 47% and 43%
  Population Fragmented Nuclei (%): 10%
  Population Healthy Nuclei (%): 73% and 71%
  Population Hoechst High Intensity Objects (%): 6% and 10%
  Population Membrane Permeable-Phenotype (%): 0%
  Population Mitochondria Different-Phenotype (%): 55% and 73%
  Population Mitotic Cells (%): 52% and 56%
  Population Normal (%): 93% and 89%
  Population Pyknosed Nuclei (%): 15% and 18%
  Population Tubulin-Different-Phenotype (%): 53% and 47%
  Total Cell Count: 479 and 393
HEK-293T; [3]
  Population Apoptotic (%): 29% and 48%
  Population Fragmented Nuclei (%): 6% and 12%
  Population Healthy Nuclei (%): 82% and 76%
  Population Hoechst High Intensity Objects (%): 4% and 5%
  Population Membrane Permeable-Phenotype (%): 1% and 0%
  Population Mitochondria Different-Phenotype (%): 21% and 42%
  Population Mitotic Cells (%): 70% and 51%
  Population Normal (%): 95% and 94%
  Population Pyknosed Nuclei (%): 10%
  Population Tubulin-Different-Phenotype (%): 16% and 17%
  Total Cell Count: 650 and 283
HEK-293T; [4]
  Population Apoptotic (%): 35% and 48%
  Population Fragmented Nuclei (%): 11% and 10%
  Population Healthy Nuclei (%): 74% and 79%
  Population Hoechst High Intensity Objects (%): 5% and 6%
  Population Membrane Permeable-Phenotype (%): 1% and 0%
  Population Mitochondria Different-Phenotype (%): 43% and 56%
  Population Mitotic Cells (%): 64% and 51%
  Population Normal (%): 94% and 93%
  Population Pyknosed Nuclei (%): 13% and 9%
  Population Tubulin-Different-Phenotype (%): 50% and 37%
  Total Cell Count: 587 and 491
HEK-293T; [5]
  Population Apoptotic (%): 25% and 44%
  Population Fragmented Nuclei (%): 12% and 11%
  Population Healthy Nuclei (%): 78% and 82%
  Population Hoechst High Intensity Objects (%): 3% and 4%
  Population Membrane Permeable-Phenotype (%): 1% and 3%
  Population Mitochondria Different-Phenotype (%): 12% and 23%
  Population Mitotic Cells (%): 74% and 55%
  Population Normal (%): 96% and 95%
  Population Pyknosed Nuclei (%): 8% and 6%
  Population Tubulin-Different-Phenotype (%): 10% and 11%
  Total Cell Count: 1090 and 490
HEK-293T; [6]
  Population Apoptotic (%): 38%
  Population Fragmented Nuclei (%): 16% and 13%
  Population Healthy Nuclei (%): 77% and 79%
  Population Hoechst High Intensity Objects (%): 6% and 4%
  Population Membrane Permeable-Phenotype (%): 1% and 0%
  Population Mitochondria Different-Phenotype (%): 31% and 37%
  Population Mitotic Cells (%): 61%
  Population Normal (%): 93% and 95%
  Population Pyknosed Nuclei (%): 6%
  Population Tubulin-Different-Phenotype (%): 28% and 26%
  Total Cell Count: 883 and 758
Fibroblast; [1]
  Population Apoptotic (%): 44% and 33%
  Population Fragmented Nuclei (%): 13% and 21%
  Population Healthy Nuclei (%): 71% and 46%
  Population Hoechst High Intensity Objects (%): 1% and 4%
  Population Membrane Permeable-Phenotype (%): 0% and 9%
  Population Mitochondria Different-Phenotype (%): 3% and 1%
  Population Mitotic Cells (%): 55% and 66%
  Population Normal (%): 98% and 95%
  Population Pyknosed Nuclei (%): 14% and 32%
  Population Tubulin-Different-Phenotype (%): 23% and 37%
  Total Cell Count: 202 and 164
Fibroblast; [2]
  Population Apoptotic (%): 48% and 25%
  Population Fragmented Nuclei (%): 29% and 32%
  Population Healthy Nuclei (%): 55% and 51%
  Population Hoechst High Intensity Objects (%): 3% and 5%
  Population Membrane Permeable-Phenotype (%): 0% and 5%
  Population Mitochondria Different-Phenotype (%): 9% and 7%
  Population Mitotic Cells (%): 51% and 75%
  Population Normal (%): 96% and 94%
  Population Pyknosed Nuclei (%): 14% and 16%
  Population Tubulin-Different-Phenotype (%): 41% and 47%
  Total Cell Count: 207 and 184
Fibroblast; [3]
  Population Apoptotic (%): 31% and 30%
  Population Fragmented Nuclei (%): 13% and 25%
  Population Healthy Nuclei (%): 74% and 47%
  Population Hoechst High Intensity Objects (%): 5% and 2%
  Population Membrane Permeable-Phenotype (%): 0% and 7%
  Population Mitochondria Different-Phenotype (%): 0% and 6%
  Population Mitotic Cells (%): 68% and 69%
  Population Normal (%): 94% and 97%
  Population Pyknosed Nuclei (%): 11% and 26%
  Population Tubulin-Different-Phenotype (%): 23% and 48%
  Total Cell Count: 201 and 168
Fibroblast; [4]
  Population Apoptotic (%): 80% and 41%
  Population Fragmented Nuclei (%): 33% and 40%
  Population Healthy Nuclei (%): 53% and 43%
  Population Hoechst High Intensity Objects (%): 5% and 4%
  Population Membrane Permeable-Phenotype (%): 0% and 3%
  Population Mitochondria Different-Phenotype (%): 3% and 5%
  Population Mitotic Cells (%): 20% and 58%
  Population Normal (%): 94% and 95%
  Population Pyknosed Nuclei (%): 13% and 16%
  Population Tubulin-Different-Phenotype (%): 42% and 52%
  Total Cell Count: 201 and 188
Fibroblast; [5]
  Population Apoptotic (%): 54% and 52%
  Population Fragmented Nuclei (%): 14% and 33%
  Population Healthy Nuclei (%): 72% and 54%
  Population Hoechst High Intensity Objects (%): 5% and 4%
  Population Membrane Permeable-Phenotype (%): 0% and 5%
  Population Mitochondria Different-Phenotype (%): 1% and 2%
  Population Mitotic Cells (%): 45% and 47%
  Population Normal (%): 94% and 95%
  Population Pyknosed Nuclei (%): 12%
  Population Tubulin-Different-Phenotype (%): 23% and 43%
  Total Cell Count: 197 and 177
Fibroblast; [6]
  Population Apoptotic (%): 68% and 50%
  Population Fragmented Nuclei (%): 28% and 40%
  Population Healthy Nuclei (%): 58% and 46%
  Population Hoechst High Intensity Objects (%): 9% and 6%
  Population Membrane Permeable-Phenotype (%): 0% and 2%
  Population Mitochondria Different-Phenotype (%): 9% and 8%
  Population Mitotic Cells (%): 32% and 50%
  Population Normal (%): 90% and 93%
  Population Pyknosed Nuclei (%): 13% and 12%
  Population Tubulin-Different-Phenotype (%): 49% and 60%
  Total Cell Count: 199 and 190
U2OS; [1]
  Population Apoptotic (%): 73% and 77%
  Population Fragmented Nuclei (%): 27% and 20%
  Population Healthy Nuclei (%): 63% and 71%
  Population Hoechst High Intensity Objects (%): 3% and 0%
  Population Membrane Permeable-Phenotype (%): 7% and 13%
  Population Mitochondria Different-Phenotype (%): 4% and 5%
  Population Mitotic Cells (%): 26% and 22%
  Population Normal (%): 96% and 100%
  Population Pyknosed Nuclei (%): 8%
  Population Tubulin-Different-Phenotype (%): 5% and 6%
  Total Cell Count: 226 and 110
U2OS; [2]
  Population Apoptotic (%): 53% and 57%
  Population Fragmented Nuclei (%): 36% and 18%
  Population Healthy Nuclei (%): 58% and 76%
  Population Hoechst High Intensity Objects (%): 0% and 1%
  Population Membrane Permeable-Phenotype (%): 10% and 17%
  Population Mitochondria Different-Phenotype (%): 5% and 13%
  Population Mitotic Cells (%): 46% and 42%
  Population Normal (%): 99% and 98%
  Population Pyknosed Nuclei (%): 5%
  Population Tubulin-Different-Phenotype (%): 5% and 9%
  Total Cell Count: 252 and 137
U2OS; [3]
  Population Apoptotic (%): 95% and 100%
  Population Fragmented Nuclei (%): 26% and 17%
  Population Healthy Nuclei (%): 65% and 78%
  Population Hoechst High Intensity Objects (%): 2% and 0%
  Population Membrane Permeable-Phenotype (%): 4% and 10%
  Population Mitochondria Different-Phenotype (%): 2% and 5%
  Population Mitotic Cells (%): 4% and 0%
  Population Normal (%): 97% and 100%
  Population Pyknosed Nuclei (%): 8% and 4%
  Population Tubulin-Different-Phenotype (%): 3% and 6%
  Total Cell Count: 263 and 144
U2OS; [4]
  Population Apoptotic (%): 92% and 64%
  Population Fragmented Nuclei (%): 33% and 16%
  Population Healthy Nuclei (%): 61% and 73%
  Population Hoechst High Intensity Objects (%): 2% and 1%
  Population Membrane Permeable-Phenotype (%): 11% and 12%
  Population Mitochondria Different-Phenotype (%): 5% and 8%
  Population Normal (%): 97% and 98%
  Population Pyknosed Nuclei (%): 4% and 9%
  Population Tubulin-Different-Phenotype (%): 4% and 8%
  Total Cell Count: 281 and 150
U2OS; [5]
  Population Apoptotic (%): 91% and 57%
  Population Fragmented Nuclei (%): 20% and 13%
  Population Healthy Nuclei (%): 69% and 75%
  Population Hoechst High Intensity Objects (%): 1% and 2%
  Population Membrane Permeable-Phenotype (%): 8% and 6%
  Population Mitochondria Different-Phenotype (%): 3% and 5%
  Population Normal (%): 98% and 97%
  Population Pyknosed Nuclei (%): 9% and 10%
  Population Tubulin-Different-Phenotype (%): 5% and 4%
  Total Cell Count: 372 and 182
U2OS; [6]
  Population Apoptotic (%): 88% and 75%
  Population Healthy Nuclei (%): 58% and 79%
  Population Hoechst High Intensity Objects (%): 1% and 3%
  Population Membrane Permeable-Phenotype (%): 9% and 13%
  Population Mitochondria Different-Phenotype (%): 4% and 6%
  Population Mitotic Cells (%): 11% and 25%
  Population Normal (%): 98% and 97%
  Population Pyknosed Nuclei (%): 10%
  Population Tubulin-Different-Phenotype (%): 7% and 5%
  Total Cell Count: 341 and 200
